ChEMBL document CHEMBL1158372, “Design, synthesis, and biological evaluation of novel triazole derivatives as inhibitors of cytochrome P450 14alpha-demethylase” (2009)
≈ marks a conversion by molar mass, not a printed value.

Columns and labels:
Type in all cases: functional
Candida albicans = assay: Antifungal activity against Candida albicans ATCC 76615 after 24 hrs by micro-broth dilution method; conditions: ATCC 76615, 24 h
Outline: (§1)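 NCCLS (M27-A2) broth microdilution in 96-well format. Compounds in DMSO, serially diluted in growth medium, inoculated, incubated at 35 °C, and read at 24 h (C. albicans ATCC76615) or 72 h (Cry. neoformans ATCC32609). MIC80 is the first well with about 80% less growth than the drug-free well. Three independent runs per agent; the mean of replicates is reported.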

Cryptococcus neoformans = assay: Antifungal activity against Cryptococcus neoformans ATCC 32609 after 72 hrs by micro-broth dilution method; conditions: ATCC 32609, 72 h; outline: as §1
Candida parapsilosis = assay: Antifungal activity against Candida parapsilosis by micro-broth dilution method; conditions: Lodderomyces parapsilosis
Outline: (§2)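 Broth microdilution in 96-well plates following the NCCLS method. DMSO solutions of test agents were serially diluted in growth medium, inoculated, and incubated at 35 °C. MIC80 is the first well showing roughly 80% growth reduction versus the drug-free control. C. albicans ATCC76615 and Cry. neoformans ATCC32609 served as quality-control strains. Each test was done three times; the mean of replicates is reported.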

Candida tropicalis = assay: Antifungal activity against Candida tropicalis by micro-broth dilution method; outline: as §2
Trichophyton rubrum = assay: Antifungal activity against Trichophyton rubrum by micro-broth dilution method; outline: as §2
Pichia kudriavzevii = assay: Antifungal activity against Candida krusei by micro-broth dilution method; outline: as §2
Nannizzia gypsea = assay: Antifungal activity against Microsporum gypseum by micro-broth dilution method; outline: as §2
Aspergillus fumigatus = assay: Antifungal activity against Aspergillus fumigatus by micro-broth dilution method; outline: as §2

SMILES	MIC80 (Candida albicans)	MIC80 (Cryptococcus neoformans)	MIC80 (Candida parapsilosis)	MIC80 (Candida tropicalis)	MIC80 (Trichophyton rubrum)	MIC80 (Pichia kudriavzevii)	MIC80 (Nannizzia gypsea)	MIC80 (Aspergillus fumigatus)
C=CCN(Cc1ccccc1C)CC(O)(Cn1cncn1)c1ccc(F)cc1F (stereo not drawn)	0.0156 µg/mL (≈ 0.0392 µM)	0.0625 µg/mL (≈ 0.157 µM)	0.0625 µg/mL (≈ 0.157 µM)	0.0625 µg/mL (≈ 0.157 µM)	0.0625 µg/mL (≈ 0.157 µM)	0.0625 µg/mL (≈ 0.157 µM)	0.0039 µg/mL (≈ 0.00979 µM)	> 64 µg/mL
C=CCN(Cc1ccc(Cl)cc1)CC(O)(Cn1cncn1)c1ccc(F)cc1F (stereo not drawn)	0.25 µg/mL (≈ 0.597 µM)	0.25 µg/mL (≈ 0.597 µM)	0.25 µg/mL (≈ 0.597 µM)	0.25 µg/mL (≈ 0.597 µM)	0.25 µg/mL (≈ 0.597 µM)	0.0625 µg/mL (≈ 0.149 µM)	0.0625 µg/mL (≈ 0.149 µM)	16 µg/mL (≈ 38.2 µM)
C=CCN(Cc1ccccc1Br)CC(O)(Cn1cncn1)c1ccc(F)cc1F (stereo not drawn)	0.0625 µg/mL (≈ 0.135 µM)	0.25 µg/mL (≈ 0.54 µM)	0.25 µg/mL (≈ 0.54 µM)	0.0625 µg/mL (≈ 0.135 µM)	0.25 µg/mL (≈ 0.54 µM)	0.25 µg/mL (≈ 0.54 µM)	0.0156 µg/mL (≈ 0.0337 µM)	> 64 µg/mL
C=CCN(Cc1ccc([N+](=O)[O-])cc1)CC(O)(Cn1cncn1)c1ccc(F)cc1F (stereo not drawn)	0.0156 µg/mL (≈ 0.0363 µM)	0.25 µg/mL (≈ 0.582 µM)	0.0625 µg/mL (≈ 0.146 µM)	0.25 µg/mL (≈ 0.582 µM)	0.25 µg/mL (≈ 0.582 µM)	0.0625 µg/mL (≈ 0.146 µM)	0.0156 µg/mL (≈ 0.0363 µM)	> 64 µg/mL
C=CCN(Cc1ccc(C(=O)OC)cc1)CC(O)(Cn1cncn1)c1ccc(F)cc1F (stereo not drawn)	0.0625 µg/mL (≈ 0.141 µM)	0.25 µg/mL (≈ 0.565 µM)	0.25 µg/mL (≈ 0.565 µM)	0.0625 µg/mL (≈ 0.141 µM)	0.25 µg/mL (≈ 0.565 µM)	0.0625 µg/mL (≈ 0.141 µM)	0.0156 µg/mL (≈ 0.0353 µM)	> 64 µg/mL
C=CCN(Cc1ccc(C(=O)OC(C)C)cc1)CC(O)(Cn1cncn1)c1ccc(F)cc1F (stereo not drawn)	0.25 µg/mL (≈ 0.531 µM)	1 µg/mL (≈ 2.13 µM)	1 µg/mL (≈ 2.13 µM)	1 µg/mL (≈ 2.13 µM)	1 µg/mL (≈ 2.13 µM)	0.25 µg/mL (≈ 0.531 µM)	0.0156 µg/mL (≈ 0.0332 µM)	> 64 µg/mL
C=CCN(Cc1ccc(C(=O)Oc2ccccc2)cc1)CC(O)(Cn1cncn1)c1ccc(F)cc1F (stereo not drawn)	1 µg/mL (≈ 1.98 µM)	1 µg/mL (≈ 1.98 µM)	1 µg/mL (≈ 1.98 µM)	1 µg/mL (≈ 1.98 µM)	16 µg/mL (≈ 31.7 µM)	1 µg/mL (≈ 1.98 µM)	1 µg/mL (≈ 1.98 µM)	> 64 µg/mL
C=CCN(Cc1ccc(C(=O)OCC(C)C)cc1)CC(O)(Cn1cncn1)c1ccc(F)cc1F (stereo not drawn)	1 µg/mL (≈ 2.06 µM)	1 µg/mL (≈ 2.06 µM)	0.25 µg/mL (≈ 0.516 µM)	1 µg/mL (≈ 2.06 µM)	0.0625 µg/mL (≈ 0.129 µM)	1 µg/mL (≈ 2.06 µM)	0.25 µg/mL (≈ 0.516 µM)	> 64 µg/mL
C=CCN(Cc1ccc(C)cc1)CC(O)(Cn1cncn1)c1ccc(F)cc1F (stereo not drawn)	0.0156 µg/mL (≈ 0.0392 µM)	0.0625 µg/mL (≈ 0.157 µM)	0.25 µg/mL (≈ 0.627 µM)	0.25 µg/mL (≈ 0.627 µM)	1 µg/mL (≈ 2.51 µM)	0.0625 µg/mL (≈ 0.157 µM)	0.0156 µg/mL (≈ 0.0392 µM)	> 64 µg/mL
C=CCN(Cc1ccc(C(=O)Oc2ccc(Cl)cc2)cc1)CC(O)(Cn1cncn1)c1ccc(F)cc1F (stereo not drawn)	1 µg/mL (≈ 1.86 µM)	16 µg/mL (≈ 29.7 µM)	1 µg/mL (≈ 1.86 µM)	4 µg/mL (≈ 7.42 µM)	4 µg/mL (≈ 7.42 µM)	4 µg/mL (≈ 7.42 µM)	0.25 µg/mL (≈ 0.464 µM)	> 64 µg/mL
C[C@@H]1[C@H](O)[C@@H](C)/C=C/C=C/C=C/C=C/C=C/C=C/C=C/[C@H](O[C@@H]2O[C@H](C)[C@@H](O)[C@H](N)[C@@H]2O)C[C@@H]2O[C@](O)(C[C@@H](O)C[C@@H](O)[C@H](O)CC[C@@H](O)C[C@@H](O)CC(=O)O[C@H]1C)C[C@H](O)[C@H]2C(=O)O [AMPHOTERICIN B]	2 µg/mL (≈ 2.16 µM)	2 µg/mL (≈ 2.16 µM)	2 µg/mL (≈ 2.16 µM)	2 µg/mL (≈ 2.16 µM)	2 µg/mL (≈ 2.16 µM)	2 µg/mL (≈ 2.16 µM)	2 µg/mL (≈ 2.16 µM)	64 µg/mL (≈ 69.3 µM)
OC(Cn1cncn1)(Cn1cncn1)c1ccc(F)cc1F [FLUCONAZOLE]	0.5 µg/mL (≈ 1.63 µM)	1 µg/mL (≈ 3.27 µM)	1 µg/mL (≈ 3.27 µM)	1 µg/mL (≈ 3.27 µM)	4 µg/mL (≈ 13.1 µM)	4 µg/mL (≈ 13.1 µM)	0.25 µg/mL (≈ 0.816 µM)	> 64 µg/mL
CCC(C)n1ncn(-c2ccc(N3CCN(c4ccc(OCC5COC(Cn6cncn6)(c6ccc(Cl)cc6Cl)O5)cc4)CC3)cc2)c1=O (stereo not drawn) [ITRACONAZOLE]	0.0625 µg/mL (≈ 0.0886 µM)	0.125 µg/mL (≈ 0.177 µM)	0.125 µg/mL (≈ 0.177 µM)	0.125 µg/mL (≈ 0.177 µM)	0.125 µg/mL (≈ 0.177 µM)	0.5 µg/mL (≈ 0.709 µM)	0.0625 µg/mL (≈ 0.0886 µM)	0.5 µg/mL (≈ 0.709 µM)
CC(=O)N1CCN(c2ccc(OCC3COC(Cn4ccnc4)(c4ccc(Cl)cc4Cl)O3)cc2)CC1 (stereo not drawn) [KETOCONAZOLE]	0.0156 µg/mL (≈ 0.0294 µM)	0.0625 µg/mL (≈ 0.118 µM)	0.0625 µg/mL (≈ 0.118 µM)	0.0625 µg/mL (≈ 0.118 µM)	0.0625 µg/mL (≈ 0.118 µM)	0.25 µg/mL (≈ 0.47 µM)	0.0156 µg/mL (≈ 0.0294 µM)	1 µg/mL (≈ 1.88 µM)
CN(C/C=C/C#CC(C)(C)C)Cc1cccc2ccccc12 [TERBINAFINE]	4 µg/mL (≈ 13.7 µM)	1 µg/mL (≈ 3.43 µM)	0.25 µg/mL (≈ 0.858 µM)	0.0625 µg/mL (≈ 0.214 µM)	0.0625 µg/mL (≈ 0.214 µM)	16 µg/mL (≈ 54.9 µM)	4 µg/mL (≈ 13.7 µM)	0.0625 µg/mL (≈ 0.214 µM)
C[C@@H](c1ncncc1F)[C@](O)(Cn1cncn1)c1ccc(F)cc1F [VORICONAZOLE]	0.0156 µg/mL (≈ 0.0447 µM)	0.0156 µg/mL (≈ 0.0447 µM)	0.0039 µg/mL (≈ 0.0112 µM)	0.0039 µg/mL (≈ 0.0112 µM)	0.0625 µg/mL (≈ 0.179 µM)	0.0625 µg/mL (≈ 0.179 µM)	0.0039 µg/mL (≈ 0.0112 µM)	0.25 µg/mL (≈ 0.716 µM)
